Experimental data taken from ChEMBL document CHEMBL4261600 (Eur J Med Chem, 2018).
Calls of active or inactive are those of the source.

Experiments:
[1] = biological target: Beta-adrenergic receptor kinase 1 (Homo sapiens) (UniProt P25098); assay: Binding affinity to wild-type human full length GRK2 (M1 to L689 residues) expressed in mammalian expression system assessed as remaining unbound target protein level at 1000 nM by Kinomescan method relative to control
Outline: (§1)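 KINOMEscan competition binding profile across a panel of 468 kinases and mutants, with the inhibitor tested at a single concentration of 1 μM. Binding is reported as percent of control, meaning signal relative to a DMSO control.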

[2] = biological target: Serine/threonine-protein kinase tousled-like 2 (Homo sapiens) (UniProt Q86UE8); assay: Binding affinity to wild-type human partial length TLK2 (E424 to N749 residues) expressed in bacterial expression system assessed as remaining unbound target protein level at 1000 nM by Kinomescan method relative to control
[3] = biological target: Receptor-interacting serine/threonine-protein kinase 4 (Homo sapiens) (UniProt P57078); assay: Binding affinity to wild-type human partial length RIPK4 (M1 to V303 residues) expressed in mammalian expression system assessed as remaining unbound target protein level at 1000 nM by Kinomescan method relative to control
[4] = biological target: Serine/threonine-protein kinase 17B (Homo sapiens) (UniProt O94768); assay: Binding affinity to wild-type human full length DRAK2 (M1 to C372 residues) expressed in bacterial expression system assessed as remaining unbound target protein level at 1000 nM by Kinomescan method relative to control
Outline: (§2)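 Single-point competition binding screen across a panel of 468 kinases and mutants, with the inhibitor at 1 μM. Binding is read out as percent of a DMSO control, and targets below 1 percent control were classed as strong binders.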

[5] = biological target: Phosphatidylinositol 4,5-bisphosphate 3-kinase catalytic subunit delta isoform (Homo sapiens) (UniProt O00329); assay: Binding affinity to wild-type human partial length PIK3CD (R108 to Q1044 residues) expressed in mammalian expression system assessed as remaining unbound target protein level at 1000 nM by Kinomescan method relative to control
[6] = biological target: Mitogen-activated protein kinase 13 (Homo sapiens) (UniProt O15264); assay: Binding affinity to wild-type human full length p38-delta (M1 to L365 residues) expressed in bacterial expression system assessed as remaining unbound target protein level at 1000 nM by Kinomescan method relative to control
Outline: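 Profiled in a KINOMEscan binding panel with the inhibitor at a single concentration of 1 μM. Binding to each kinase was read out as percent of control, relative to a DMSO control. Strong binders were defined as those with a percent control value below 1.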

[7] = system: eIF-2-alpha kinase GCN2 (Homo sapiens), Q9P2K8 [S808G]; assay: Binding affinity to wild-type human partial length GCN2 kinase domain 2 (R585 to T1018 residues) S808G mutant expressed in bacterial expression system assessed as remaining unbound target protein level at 1000 nM by Kinomescan method relative to control
[8] = biological target: Testis-specific serine/threonine-protein kinase 1 (Homo sapiens) (UniProt Q9BXA7); assay: Binding affinity to wild-type human full length TSSK1B (M1 to Q367 residues) expressed in bacterial expression system assessed as remaining unbound target protein level at 1000 nM by Kinomescan method relative to control; outline: as §1
[9] = system: Receptor-type tyrosine-protein kinase FLT3 (Homo sapiens), P36888 [D835Y]; assay: Binding affinity to human partial length FLT3 D835Y mutant (Q580 to Y969 residues) expressed in bacterial expression system assessed as remaining unbound target protein level at 1000 nM by Kinomescan method relative to control
Outline: (§3)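 KINOMEscan competition-binding profiling across the panel of 468 kinases and mutants, with inhibitor tested at 1 μM. Binding is expressed as percent of control, with DMSO as the reference control.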

[10] = biological target: Serine/threonine-protein kinase PAK 1 (Homo sapiens) (UniProt Q13153); assay: Binding affinity to wild-type human partial length PAK1 (S149 to H545 residues) expressed in bacterial expression system assessed as remaining unbound target protein level at 1000 nM by Kinomescan method relative to control
[11] = Half life in mouse at 10 mg/kg, po by LC-MS/MS analysis; format: ADME, organism-based; conditions: in vivo
[12] = system: Receptor-type tyrosine-protein kinase FLT3 (Homo sapiens), P36888 [D835V]; assay: Binding affinity to human partial length FLT3 D835V mutant (V592 to Y969 residues) expressed in bacterial expression system assessed as remaining unbound target protein level at 1000 nM by Kinomescan method relative to control; outline: as §3
[13] = biological target: Misshapen-like kinase 1 (Homo sapiens) (UniProt Q8N4C8); assay: Binding affinity to wild-type human partial length MINK (M1 to K312 residues) expressed in mammalian expression system assessed as remaining unbound target protein level at 1000 nM by Kinomescan method relative to control
[14] = biological target: Cyclin-dependent kinase 9 (Homo sapiens, UniProt P50750); assay: Inhibition of CDK9 in human HL60 cells assessed as decrease in RNA polymerase 2 phosphorylation at Ser 2 residues in CTD domain after 2 hrs by immunoblotting analysis; format: cell-based
[15] = biological target: Glycogen synthase kinase-3 beta (Homo sapiens) (UniProt P49841); assay: Binding affinity to wild-type human full length GSK3B (M1 to T433 residues) expressed in mammalian expression system assessed as remaining unbound target protein level at 1000 nM by Kinomescan method relative to control; outline: as §2
[16] = Clearance in beagle dog at 2 mg/kg, iv by LC-MS/MS analysis; format: ADME, organism-based, Canis lupus familiaris; conditions: in vivo
COLO 205 = assay: Antiproliferative activity against human COLO205 cells after 72 hrs by Celltiter-Glo assay; format: functional; conditions: COLO 205, 72 h
Outline: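 Cells seeded at 3000/well in 96-well plates, exposed to serially diluted compound for 72 h at 37 °C, 5% CO2. Viability read by CellTiter-Glo luminescence and normalized to DMSO control. GI50 derived from curve fit, mean of three independent measurements. Culture media: DMEM/10% FBS for adherent lines; IMDM for MV4-11 and MEC-1/2; RPMI 1640 for suspension lines and CHL.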

[17] = biological target: Protein kinase C delta type (Homo sapiens) (UniProt Q05655); assay: Binding affinity to wild-type human partial length PRKCD (Q328 to D676 residues) expressed in bacterial expression system assessed as remaining unbound target protein level at 1000 nM by Kinomescan method relative to control
MV4-11 = assay: Antitumor activity against human MV4-11 cells xenografted in nu/nu mouse assessed as tumor growth inhibition at 20 to 30 mg/kg, po administered via gavage for 21 days measured on day 21 post last dose; format: functional, organism-based
Outline: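 Female nu/nu mice, five weeks old, implanted subcutaneously in the right flank with 5 million MV4-11 cells in PBS/Matrigel 1:1. Daily oral gavage in 0.5% methylcellulose/0.4% Tween80 started at tumor volume 200–400 mm³, 10, 20 or 30 mg/kg/day or vehicle, 5 mice per group. Tumor volume (W²×L)/2 and body weight measured daily; mean ± SEM.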

[18] = biological target: Serine/threonine-protein kinase Nek7 (Homo sapiens) (UniProt Q8TDX7); assay: Binding affinity to wild-type human full length NEK7 (M1 to S302 residues) expressed in bacterial expression system assessed as remaining unbound target protein level at 1000 nM by Kinomescan method relative to control; outline: as §2

Sequence of Cyclin-dependent kinase 9 (P50750 whole entry, the tested form may be a part): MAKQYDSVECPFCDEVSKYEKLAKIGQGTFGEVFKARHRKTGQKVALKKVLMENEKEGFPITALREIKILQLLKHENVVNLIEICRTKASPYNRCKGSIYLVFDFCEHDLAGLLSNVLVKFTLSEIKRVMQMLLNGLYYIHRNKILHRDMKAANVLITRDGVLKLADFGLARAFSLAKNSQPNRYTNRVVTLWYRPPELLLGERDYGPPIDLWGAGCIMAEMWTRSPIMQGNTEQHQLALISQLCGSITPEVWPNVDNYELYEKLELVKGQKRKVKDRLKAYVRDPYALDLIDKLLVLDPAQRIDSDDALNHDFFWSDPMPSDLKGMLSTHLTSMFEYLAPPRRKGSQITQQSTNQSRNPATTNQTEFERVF
Sequence of Protein kinase C delta type (Homo sapiens) (Q05655 whole entry, looked up, the tested form may be a part): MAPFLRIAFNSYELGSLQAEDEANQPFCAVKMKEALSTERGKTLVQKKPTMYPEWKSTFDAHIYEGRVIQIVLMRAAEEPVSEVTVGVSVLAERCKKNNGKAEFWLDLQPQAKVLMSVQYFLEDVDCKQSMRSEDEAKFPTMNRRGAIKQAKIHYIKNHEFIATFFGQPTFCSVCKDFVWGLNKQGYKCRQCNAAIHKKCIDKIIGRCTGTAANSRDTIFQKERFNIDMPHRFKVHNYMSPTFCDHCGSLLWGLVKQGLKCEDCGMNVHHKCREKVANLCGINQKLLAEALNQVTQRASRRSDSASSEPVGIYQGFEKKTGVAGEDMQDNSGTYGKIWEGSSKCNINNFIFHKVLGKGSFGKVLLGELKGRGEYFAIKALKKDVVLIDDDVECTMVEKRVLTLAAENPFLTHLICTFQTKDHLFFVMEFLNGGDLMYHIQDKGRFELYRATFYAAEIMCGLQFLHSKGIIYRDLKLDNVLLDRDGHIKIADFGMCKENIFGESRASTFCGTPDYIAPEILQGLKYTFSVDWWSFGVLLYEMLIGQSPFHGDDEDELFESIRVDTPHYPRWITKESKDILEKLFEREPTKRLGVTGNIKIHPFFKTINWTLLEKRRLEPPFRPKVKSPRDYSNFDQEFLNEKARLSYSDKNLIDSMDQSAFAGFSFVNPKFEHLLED
Sequence of eIF-2-alpha kinase GCN2 (Homo sapiens), Q9P2K8 [S808G] (Q9P2K8 whole entry S808G, the tested form may be a part): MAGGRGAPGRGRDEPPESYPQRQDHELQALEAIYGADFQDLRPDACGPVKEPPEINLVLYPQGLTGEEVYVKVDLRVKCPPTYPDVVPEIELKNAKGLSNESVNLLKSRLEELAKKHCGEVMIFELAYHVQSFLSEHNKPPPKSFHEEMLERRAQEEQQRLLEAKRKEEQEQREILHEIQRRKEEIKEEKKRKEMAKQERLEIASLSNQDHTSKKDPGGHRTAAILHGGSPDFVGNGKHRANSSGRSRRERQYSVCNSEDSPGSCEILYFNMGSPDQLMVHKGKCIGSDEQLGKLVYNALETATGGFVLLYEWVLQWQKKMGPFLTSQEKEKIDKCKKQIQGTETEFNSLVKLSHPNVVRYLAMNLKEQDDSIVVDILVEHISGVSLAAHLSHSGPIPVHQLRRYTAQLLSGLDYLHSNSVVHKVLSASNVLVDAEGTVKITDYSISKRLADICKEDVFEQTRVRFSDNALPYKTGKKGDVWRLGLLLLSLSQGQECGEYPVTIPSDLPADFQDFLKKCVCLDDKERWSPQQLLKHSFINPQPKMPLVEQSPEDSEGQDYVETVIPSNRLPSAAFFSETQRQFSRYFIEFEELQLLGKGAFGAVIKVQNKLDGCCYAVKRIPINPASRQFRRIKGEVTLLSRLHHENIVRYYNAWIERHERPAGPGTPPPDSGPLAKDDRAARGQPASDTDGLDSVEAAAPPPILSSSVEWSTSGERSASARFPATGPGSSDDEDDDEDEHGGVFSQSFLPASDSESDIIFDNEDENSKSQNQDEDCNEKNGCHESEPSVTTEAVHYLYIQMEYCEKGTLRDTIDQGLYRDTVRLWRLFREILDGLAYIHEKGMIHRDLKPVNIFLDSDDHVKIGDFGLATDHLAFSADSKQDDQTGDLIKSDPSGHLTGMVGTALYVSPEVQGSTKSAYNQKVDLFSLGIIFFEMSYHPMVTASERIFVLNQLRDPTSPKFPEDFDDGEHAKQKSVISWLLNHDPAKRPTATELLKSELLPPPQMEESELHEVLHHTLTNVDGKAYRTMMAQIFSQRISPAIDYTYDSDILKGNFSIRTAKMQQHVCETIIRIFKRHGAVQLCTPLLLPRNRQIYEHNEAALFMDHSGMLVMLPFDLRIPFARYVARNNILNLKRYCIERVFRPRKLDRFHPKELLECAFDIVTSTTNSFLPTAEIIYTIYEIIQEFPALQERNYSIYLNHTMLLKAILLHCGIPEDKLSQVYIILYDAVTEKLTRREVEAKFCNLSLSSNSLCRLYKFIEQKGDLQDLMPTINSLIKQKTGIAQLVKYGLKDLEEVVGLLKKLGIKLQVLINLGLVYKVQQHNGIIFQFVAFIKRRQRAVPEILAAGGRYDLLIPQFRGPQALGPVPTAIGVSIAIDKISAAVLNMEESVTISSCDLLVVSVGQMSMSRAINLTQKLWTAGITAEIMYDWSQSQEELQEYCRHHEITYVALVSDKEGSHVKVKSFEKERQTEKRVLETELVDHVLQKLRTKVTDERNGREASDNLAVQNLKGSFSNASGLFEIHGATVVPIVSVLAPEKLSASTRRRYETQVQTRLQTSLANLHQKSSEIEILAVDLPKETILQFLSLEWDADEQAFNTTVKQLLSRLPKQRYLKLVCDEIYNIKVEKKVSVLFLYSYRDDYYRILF
Sequence of Serine/threonine-protein kinase 17B (Homo sapiens) (O94768 whole entry, the tested form may be a part): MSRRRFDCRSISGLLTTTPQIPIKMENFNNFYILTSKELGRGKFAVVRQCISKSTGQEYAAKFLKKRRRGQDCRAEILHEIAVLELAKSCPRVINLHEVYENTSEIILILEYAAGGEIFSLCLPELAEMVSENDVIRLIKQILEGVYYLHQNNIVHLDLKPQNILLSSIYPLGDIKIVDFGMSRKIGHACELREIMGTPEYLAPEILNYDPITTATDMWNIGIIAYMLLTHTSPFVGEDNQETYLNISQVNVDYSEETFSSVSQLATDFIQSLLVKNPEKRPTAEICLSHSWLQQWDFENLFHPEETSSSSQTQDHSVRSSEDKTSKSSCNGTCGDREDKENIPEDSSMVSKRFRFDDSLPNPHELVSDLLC
Sequence of Phosphatidylinositol 4,5-bisphosphate 3-kinase catalytic subunit delta isoform (Homo sapiens) (O00329 whole entry, the tested form may be a part, canonical isoform): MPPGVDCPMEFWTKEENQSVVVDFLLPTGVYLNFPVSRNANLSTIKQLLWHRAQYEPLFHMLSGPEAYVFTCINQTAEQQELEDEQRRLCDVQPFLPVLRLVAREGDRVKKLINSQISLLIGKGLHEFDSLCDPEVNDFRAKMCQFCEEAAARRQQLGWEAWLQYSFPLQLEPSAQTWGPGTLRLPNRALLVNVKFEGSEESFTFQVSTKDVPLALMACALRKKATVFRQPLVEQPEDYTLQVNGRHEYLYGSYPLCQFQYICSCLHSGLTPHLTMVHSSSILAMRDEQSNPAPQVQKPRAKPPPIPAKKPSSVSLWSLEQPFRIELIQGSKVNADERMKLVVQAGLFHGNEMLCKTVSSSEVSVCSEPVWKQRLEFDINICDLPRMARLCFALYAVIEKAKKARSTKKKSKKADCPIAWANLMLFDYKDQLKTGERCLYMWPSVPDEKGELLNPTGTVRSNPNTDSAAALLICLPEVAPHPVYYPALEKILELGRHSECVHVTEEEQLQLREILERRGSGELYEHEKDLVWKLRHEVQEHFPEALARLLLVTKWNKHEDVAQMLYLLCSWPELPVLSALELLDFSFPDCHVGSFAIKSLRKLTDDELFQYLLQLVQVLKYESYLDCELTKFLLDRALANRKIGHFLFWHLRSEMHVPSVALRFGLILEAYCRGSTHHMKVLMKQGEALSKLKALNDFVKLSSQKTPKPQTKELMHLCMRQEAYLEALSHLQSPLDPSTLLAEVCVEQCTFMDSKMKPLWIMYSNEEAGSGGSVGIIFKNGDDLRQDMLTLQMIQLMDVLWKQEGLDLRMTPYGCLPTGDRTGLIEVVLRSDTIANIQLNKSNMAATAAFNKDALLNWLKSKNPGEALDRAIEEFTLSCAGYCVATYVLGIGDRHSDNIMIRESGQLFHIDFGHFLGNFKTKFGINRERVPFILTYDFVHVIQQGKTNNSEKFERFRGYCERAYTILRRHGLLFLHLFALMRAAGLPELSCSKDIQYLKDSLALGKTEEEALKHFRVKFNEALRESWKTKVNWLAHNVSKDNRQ
Sequence of Serine/threonine-protein kinase PAK 1 (Homo sapiens) (Q13153 whole entry, the tested form may be a part): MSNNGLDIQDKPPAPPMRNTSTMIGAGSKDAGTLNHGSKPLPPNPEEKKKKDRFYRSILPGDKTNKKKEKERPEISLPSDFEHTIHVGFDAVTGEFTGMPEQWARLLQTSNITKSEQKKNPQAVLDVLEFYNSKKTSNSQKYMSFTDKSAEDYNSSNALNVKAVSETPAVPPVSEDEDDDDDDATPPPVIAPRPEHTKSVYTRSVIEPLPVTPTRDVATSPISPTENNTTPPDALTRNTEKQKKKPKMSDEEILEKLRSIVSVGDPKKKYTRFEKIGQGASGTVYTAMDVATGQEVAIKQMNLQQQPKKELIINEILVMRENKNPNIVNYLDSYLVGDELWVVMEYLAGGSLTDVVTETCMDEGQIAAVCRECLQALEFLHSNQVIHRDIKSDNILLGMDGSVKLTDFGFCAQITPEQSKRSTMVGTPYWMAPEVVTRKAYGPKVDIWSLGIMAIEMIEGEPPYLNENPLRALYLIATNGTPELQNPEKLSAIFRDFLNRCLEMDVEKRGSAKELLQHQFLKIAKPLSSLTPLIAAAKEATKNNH
Sequence of Testis-specific serine/threonine-protein kinase 1 (Homo sapiens) (Q9BXA7 whole entry, the tested form may be a part): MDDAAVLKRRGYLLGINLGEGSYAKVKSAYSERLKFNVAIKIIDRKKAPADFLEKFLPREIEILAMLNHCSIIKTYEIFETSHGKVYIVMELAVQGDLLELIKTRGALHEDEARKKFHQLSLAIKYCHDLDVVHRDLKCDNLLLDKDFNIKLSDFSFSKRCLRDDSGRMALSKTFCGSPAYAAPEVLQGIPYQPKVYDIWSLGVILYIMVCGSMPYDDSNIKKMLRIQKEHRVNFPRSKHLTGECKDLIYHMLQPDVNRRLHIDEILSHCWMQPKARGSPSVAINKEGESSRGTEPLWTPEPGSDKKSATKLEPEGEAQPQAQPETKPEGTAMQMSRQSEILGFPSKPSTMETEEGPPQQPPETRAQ

COCCN[C@H]1CC[C@H](Nc2cc(-c3csc(NCC4(C#N)CCOCC4)n3)c(Cl)cn2)CC1
Activity [1]: 91% | Activity [2]: 99% | Activity [3]: 100% | Activity [4]: 89% | Activity [5]: 85% | Activity [6]: 100% | Activity [7]: 78% | Activity [8]: 93% | Activity [9]: 100% | Activity [10]: 100% | half-life [11]: 1.55 h | Activity [12]: 88% | Activity [13]: 92% | EC50 [14]: < 100 nM | inhibition [14]: Dose-dependent effect | Activity [15]: 98% | clearance [16]: 11.9 mL/min/kg | GI50 (COLO 205): 14 nM | Activity [17]: 91% | TGI (MV4-11): Active | Activity [18]: 83%
